From ChEMBL document CHEMBL1153389, “Identification of novel antibacterial peptides by chemoinformatics and machine learning” (2009)

Test system: Pseudomonas aeruginosa
Test: Antimicrobial activity against Pseudomonas aeruginosa H1001 expressing luciferase gene assessed as ratio antimicrobial IC50 for drug to Bac2A peptide by luminescence assay
Type: functional
Summary of the method: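 Peptides are made by SPOT synthesis on cellulose, cleaved, and the spots placed in plate wells. Overnight P. aeruginosa H1001 (fliC::luxCDABE) is diluted 1:500 in 100 mM Tris-HCl pH 7.3 with 20 mM glucose and added to the wells. After 30 min, serial dilutions (8 rows) are made. Luminescence is read at 4 h. IC50 is taken from a sigmoid fit and expressed relative to Bac2A run in the same series.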

N=C(N)NCCC[C@H](NC(=O)[C@H](CCCNC(=N)N)NC(=O)[C@@H](N)CCCNC(=N)N)C(=O)N[C@@H](Cc1c[nH]c2ccccc12)C(=O)N[C@@H](Cc1c[nH]c2ccccc12)C(=O)N[C@@H](Cc1c[nH]c2ccccc12)C(=O)N[C@@H](Cc1c[nH]c2ccccc12)C(=O)N[C@@H](Cc1c[nH]c2ccccc12)C(=O)N[C@@H](Cc1c[nH]c2ccccc12)C(=O)O
Ratio IC50: 1.82

N=C(N)NCCC[C@H](NC(=O)[C@H](CCCCN)NC(=O)[C@H](CCCNC(=N)N)NC(=O)[C@@H](N)CCCNC(=N)N)C(=O)N[C@@H](Cc1c[nH]c2ccccc12)C(=O)N[C@@H](Cc1c[nH]c2ccccc12)C(=O)N[C@@H](Cc1c[nH]c2ccccc12)C(=O)N[C@@H](Cc1c[nH]c2ccccc12)C(=O)N[C@@H](Cc1c[nH]c2ccccc12)C(=O)O
Ratio IC50: 0.43

H-AFRGSRHRM-OH [AFRGSRHRM]
Ratio IC50: 11.36

H-AGGMRKRTR-OH
Ratio IC50: 25

H-AMLGGRQWR-OH
Ratio IC50: 6.75

H-ANRWGRGIR-OH
Ratio IC50: 10.8

H-ARGKSIKNR-OH
Ratio IC50: 8.35

H-ARGRWINGR-OH
Ratio IC50: 7.24

H-ASKRVGVRN-OH
Ratio IC50: 8.17

H-ATRKGYSKF-OH
Ratio IC50: 25

H-ATWIWVFRR-OH
Ratio IC50: 4.88

H-AWKIKKGRI-OH
Ratio IC50: 3.59

H-FMWVYRYKK-OH
Ratio IC50: 1.51

H-FVVMKRIVW-OH
Ratio IC50: 5.38

H-FVWQKGTNR-OH
Ratio IC50: 11.3

H-GGIRRLRWY-OH
Ratio IC50: 1.16

H-GGRGTRWHG-OH
Ratio IC50: 8.6

H-GIKWRSRRW-OH
Ratio IC50: 1.06

H-GKFYKVWVR-OH
Ratio IC50: 1.21

H-GKRVWGRGR-OH
Ratio IC50: 8.2

H-GMRRWRGKN-OH
Ratio IC50: 6.05

H-GRIGGKNVR-OH
Ratio IC50: 9.12

H-GRMRLWNGR-OH
Ratio IC50: 7.91

H-GRNGWYRIN-OH
Ratio IC50: 10.74

H-GRQISWGRT-OH
Ratio IC50: 8.04

H-GRRVMNQKR-OH
Ratio IC50: 9.83

H-GRRWGMGVR-OH
Ratio IC50: 7.75

H-GRTMNGRW-OH
Ratio IC50: 6.93

H-GSRRFGWNR-OH
Ratio IC50: 8.1

H-GSRRSVWVF-OH
Ratio IC50: 2.3

H-GVRSWSQRT-OH
Ratio IC50: 8.5

H-GVRVQRNSK-OH
Ratio IC50: 25

H-GWGGKRRNF-OH
Ratio IC50: 7.38

H-GWKILRKRK-OH
Ratio IC50: 2.74

H-GWNTMGRRW-OH
Ratio IC50: 6.32

H-HGVWGNRKR-OH
Ratio IC50: 7.95

H-HYKFQRWIK-OH
Ratio IC50: 2.79

H-IKRVKRRKR-OH
Ratio IC50: 2.93

H-IKRWWRWWR-OH
Ratio IC50: 0.23

H-IKRWWWRRW-OH
Ratio IC50: 0.22

H-IKWWWRMRI-OH
Ratio IC50: 0.39

H-ILRVISKRR-OH
Ratio IC50: 25

H-INRKRRLRW-OH
Ratio IC50: 4.25

H-IRGRIIFWV-OH
Ratio IC50: 0.44

H-IRKKRRRWT-OH
Ratio IC50: 6.59

H-IRKWRRWWK-OH
Ratio IC50: 0.41

H-IRMWVKRWR-OH
Ratio IC50: 0.61

H-IRQWWRRWW-OH
Ratio IC50: 0.5

H-IRRIVRRKI-OH
Ratio IC50: 11.15

H-IRRRKKRIK-OH
Ratio IC50: 6.42

H-IRRRKWWWW-OH
Ratio IC50: 0.21

H-IRRRWWWIV-OH
Ratio IC50: 0.23

H-IRWWKRWWR-OH
Ratio IC50: 0.21

H-IVVRVWVVR-OH
Ratio IC50: 3.5

H-IWIWRKLRW-OH
Ratio IC50: 0.46

H-IWKRWRKRL-OH
Ratio IC50: 0.33

H-IWKRWWRRW-OH
Ratio IC50: 0.24

H-KFRKRVWWW-OH
Ratio IC50: 0.3

H-KFWWWNYLK-OH
Ratio IC50: 1.81

H-KIRRKVRWG-OH
Ratio IC50: 10.55

H-KIWWWWRRR-OH
Ratio IC50: 0.21

H-KKRWLWWWR-OH
Ratio IC50: 0.3

H-KKRWVWVIR-OH
Ratio IC50: 0.35

H-KKSKQLWKR-OH
Ratio IC50: 3.23

H-KNNRRWQGR-OH
Ratio IC50: 6.45

H-KNRGRWFSH-OH
Ratio IC50: 9.79
